The source made the active and inactive calls. No cut-off for these calls is given here.
Assays:
HT-29 = experiment: Cytotoxicity against human HT-29 cells after 72 hrs by MTS assay; format: functional, cell-based; details: HT-29, 72 h
In short: (§1)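 MTS viability assay, read as mitochondrial dehydrogenase activity of metabolically active cells. Cells were seeded at 5.0 × 10^3 per well and attached overnight. Fresh medium with or without compound was added, followed by 72 h exposure at increasing concentrations. Error shown as ±SEM.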

BT-474 [1] = experiment: Antiproliferative activity against human BT474 cells after 48 hrs by BrdU incorporation assay; format: functional, cell-based
In short: (§2)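 Cells plated at 2.5 × 10^3 per well and allowed to attach overnight. Fresh growth medium with or without compound was added along with BrdU labelling reagent, and cells were incubated for the set time. BrdU incorporation was then read with a kit per the manufacturer. Data are mean ± SEM of three or more independent experiments, compared by two-tailed Student's t test.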

BT-474 [2] = experiment: Cytotoxicity against human BT474 cells assessed as cell viability at 100 uM by MTS assay; format: functional, cell-based
In short: (§3)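 MTS cell survival assay. Cells were plated at 5.0 × 10^3 per well and allowed to attach overnight, then given fresh medium with or without compound for the designated time. Absorbance was read per the kit protocol. Mean ± SEM of three or more independent experiments.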

[3] = target: Vascular endothelial growth factor receptor 3 (Homo sapiens) (UniProt P35916); experiment: Inhibition of VEGFR3 phosphorylation in human MCF7 cells expressing VEGFR3 assessed as complete dephosphorylation at Tyr1063/1068 activation loop at 1 to 10 uM by Western blotting; format: cell-based; details: TDE = time-dependent effect
Sequence of Vascular endothelial growth factor receptor 3 (Homo sapiens) (P35916 whole entry): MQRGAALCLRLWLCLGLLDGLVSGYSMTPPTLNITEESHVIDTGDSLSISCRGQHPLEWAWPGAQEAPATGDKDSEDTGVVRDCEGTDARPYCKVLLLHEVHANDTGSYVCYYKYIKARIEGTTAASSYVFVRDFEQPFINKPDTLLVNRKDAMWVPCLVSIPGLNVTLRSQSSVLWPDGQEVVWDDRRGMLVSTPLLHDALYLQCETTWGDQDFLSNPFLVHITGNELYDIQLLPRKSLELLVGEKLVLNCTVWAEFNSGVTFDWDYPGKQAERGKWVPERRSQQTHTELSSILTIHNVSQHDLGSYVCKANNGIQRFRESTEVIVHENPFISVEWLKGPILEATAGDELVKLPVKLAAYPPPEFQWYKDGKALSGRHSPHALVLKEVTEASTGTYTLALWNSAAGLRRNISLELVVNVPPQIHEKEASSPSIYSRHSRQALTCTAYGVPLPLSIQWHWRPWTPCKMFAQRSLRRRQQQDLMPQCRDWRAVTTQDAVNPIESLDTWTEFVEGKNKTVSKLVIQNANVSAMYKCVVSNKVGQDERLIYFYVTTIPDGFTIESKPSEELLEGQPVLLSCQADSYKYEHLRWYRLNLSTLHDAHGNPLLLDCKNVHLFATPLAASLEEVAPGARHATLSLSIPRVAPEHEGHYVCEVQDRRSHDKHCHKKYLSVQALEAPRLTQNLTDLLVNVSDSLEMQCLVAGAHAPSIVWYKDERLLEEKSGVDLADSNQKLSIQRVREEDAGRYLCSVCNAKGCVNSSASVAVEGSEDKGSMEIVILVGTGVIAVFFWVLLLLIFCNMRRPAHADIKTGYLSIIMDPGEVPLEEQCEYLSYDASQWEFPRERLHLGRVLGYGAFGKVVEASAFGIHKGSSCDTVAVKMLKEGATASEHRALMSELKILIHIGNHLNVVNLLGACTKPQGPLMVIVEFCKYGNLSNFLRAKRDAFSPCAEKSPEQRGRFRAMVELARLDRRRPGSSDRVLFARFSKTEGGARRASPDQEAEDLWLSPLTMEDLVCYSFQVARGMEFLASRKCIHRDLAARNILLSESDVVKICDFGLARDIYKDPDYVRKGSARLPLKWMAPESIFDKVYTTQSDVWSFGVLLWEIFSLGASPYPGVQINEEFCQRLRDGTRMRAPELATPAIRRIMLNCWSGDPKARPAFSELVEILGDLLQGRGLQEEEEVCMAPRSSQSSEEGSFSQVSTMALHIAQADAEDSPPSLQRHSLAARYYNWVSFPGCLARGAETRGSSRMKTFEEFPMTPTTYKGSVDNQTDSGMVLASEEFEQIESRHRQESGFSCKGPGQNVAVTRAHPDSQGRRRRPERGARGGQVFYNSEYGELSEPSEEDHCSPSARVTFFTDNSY

MCF7 [4] = experiment: Antiproliferative activity against human MCF7 cells at 10 uM after 48 hrs by BrdU incorporation assay; format: functional, cell-based; in short: as §2
MCF7 [5] = experiment: Induction of apoptosis in human MCF7 cells expressing VEGFR3 assessed as PARP degradation after 48 hrs; format: functional, cell-based
MCF7 [6] = experiment: Induction of apoptosis in human MCF7 cells expressing VEGFR3 assessed as procaspase 8 activation after 48 hrs; format: functional, cell-based
MCF7 [7] = experiment: Induction of apoptosis in human MCF7 cells at 10 uM after 48 hrs by TUNEL assay; format: functional
A-375 = experiment: Cytotoxicity against human A375 cells after 72 hrs by MTS assay; format: functional, cell-based; details: A-375, 72 h; in short: as §1
MCF7 [8] = experiment: Antitumor activity against human MCF7 cells expressing VEGFR3 xenografted in nude-foxn1nu mouse assessed as reduction in tumor growth at 60 mg/kg, ip qd administered day after injection of cells after 21 days relative to control; format: functional; design: scale not given: the % may be the effect or the level left; details: route intraperitoneal
In short: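 Female 5–6-week hsd:athymic nude-foxn1nu mice (5 per group) were given 2–5 × 10^6 MCF7-VEGFR-3 cells per 200 µl subcutaneously in the right flank. From the next day they received 60 mg/kg ip once daily or PBS vehicle for 21 days. Tumours were measured thrice weekly (volume = length × width² × 0.5), then excised and weighed at sacrifice.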

MCF7 [9] = experiment: Induction of apoptosis in human MCF7 cells assessed as procaspase 8 activation after 48 hrs; format: functional, cell-based
[10] = target: Vascular endothelial growth factor receptor 3 (Homo sapiens) (UniProt P35916); experiment: Inhibition of VEGFR3 phosphorylation in human BT474 cells assessed as complete dephosphorylation at Tyr1063/1068 activation loop at 1 to 10 uM by Western blotting; format: cell-based; details: BT-474, TDE = time-dependent effect
In short: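 BT474 cells were exposed for 24 h to increasing doses (1 and 10 µM). Western blots of lysates were probed with a phospho-specific VEGFR-3 antibody for Tyr1063/1068 in the kinase activation loop.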

MCF7 [11] = experiment: Cytotoxicity against human MCF7 cells assessed as cell viability at 10 uM after 48 hrs by MTS assay; format: functional
In short: (§4)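 Viability measured by MTS after 48 h exposure. Cells were seeded at 5.0 × 10^3 per well and attached overnight before compound-containing medium was added. BT474 is a […] subclone grown in RPMI-1640 with 10% FBS and 250 µg/ml insulin. MCF7 stable clones carried either empty pcDNA3 or VEGFR-3. Mean ± SEM, ≥3 experiments, two-tailed t test.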

MCF7 [12] = experiment: Cytotoxicity against human MCF7 cells expressing VEGFR3 assessed as cell viability after 48 hrs by MTS assay; format: functional, cell-based; in short: as §4
[13] = target: Vascular endothelial growth factor receptor 3 (Homo sapiens) (UniProt P35916); experiment: Inhibition of VEGFR3 phosphorylation in human MCF7 cells expressing VEGFR3 assessed as complete dephosphorylation at Tyr1063/1068 activation loop at 10 uM by Western blotting; format: cell-based
[14] = Cytotoxicity against human MCF10A cells assessed as cell viability at 0.1 to 10 uM by MTS assay; format: cell-based; details: mcf-10a; in short: as §3
[15] = target: Vascular endothelial growth factor receptor 3 (Homo sapiens) (UniProt P35916); experiment: Inhibition of VEGFR3 phosphorylation in human MCF7 cells expressing VEGFR3 cells assessed as partial dephosphorylation at Tyr1063/1068 activation loop at 1 uM after 24 hrs by Western blotting; format: cell-based
PANC-1 = experiment: Cytotoxicity against human PANC1 cells after 72 hrs by MTS assay; format: functional, cell-based; details: PANC-1, 72 h; in short: as §1
BT-474 [16] = experiment: Antitumor activity against human BT474 cells xenografted in nude-foxn1nu mouse assessed as reduction in tumor growth at 10 mg/kg, ip qd administered day after injection of cells after 14 days relative to control; format: functional; design: scale not given: the % may be the effect or the level left; details: route intraperitoneal
In short: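 Female 5–6-week hsd:athymic nude-foxn1nu mice (5 per group) received 2–5 × 10^6 BT474 cells per 200 µl subcutaneously in the right flank. Dosing at 10 mg/kg ip once daily began the next day. Tumours were measured thrice weekly, with volume = length × width² × 0.5. The study ended at 14 days against a vehicle group.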

MDA-MB-231 = experiment: Cytotoxicity against human MDA-MB-231 cells after 72 hrs by MTS assay; format: functional, cell-based; details: MDA-MB-231, 72 h; in short: as §1
[17] = target: Focal adhesion kinase 1 (Homo sapiens) (UniProt Q05397); experiment: Inhibition of FAK phosphorylation in human MCF7 cells expressing VEGFR3 cells assessed as decrease in total phosphorylation at 10 uM after 24 hrs by immunoprecipitation technique; format: cell-based
Sequence of Focal adhesion kinase 1 (Homo sapiens) (Q05397 2-1052 limits assumed): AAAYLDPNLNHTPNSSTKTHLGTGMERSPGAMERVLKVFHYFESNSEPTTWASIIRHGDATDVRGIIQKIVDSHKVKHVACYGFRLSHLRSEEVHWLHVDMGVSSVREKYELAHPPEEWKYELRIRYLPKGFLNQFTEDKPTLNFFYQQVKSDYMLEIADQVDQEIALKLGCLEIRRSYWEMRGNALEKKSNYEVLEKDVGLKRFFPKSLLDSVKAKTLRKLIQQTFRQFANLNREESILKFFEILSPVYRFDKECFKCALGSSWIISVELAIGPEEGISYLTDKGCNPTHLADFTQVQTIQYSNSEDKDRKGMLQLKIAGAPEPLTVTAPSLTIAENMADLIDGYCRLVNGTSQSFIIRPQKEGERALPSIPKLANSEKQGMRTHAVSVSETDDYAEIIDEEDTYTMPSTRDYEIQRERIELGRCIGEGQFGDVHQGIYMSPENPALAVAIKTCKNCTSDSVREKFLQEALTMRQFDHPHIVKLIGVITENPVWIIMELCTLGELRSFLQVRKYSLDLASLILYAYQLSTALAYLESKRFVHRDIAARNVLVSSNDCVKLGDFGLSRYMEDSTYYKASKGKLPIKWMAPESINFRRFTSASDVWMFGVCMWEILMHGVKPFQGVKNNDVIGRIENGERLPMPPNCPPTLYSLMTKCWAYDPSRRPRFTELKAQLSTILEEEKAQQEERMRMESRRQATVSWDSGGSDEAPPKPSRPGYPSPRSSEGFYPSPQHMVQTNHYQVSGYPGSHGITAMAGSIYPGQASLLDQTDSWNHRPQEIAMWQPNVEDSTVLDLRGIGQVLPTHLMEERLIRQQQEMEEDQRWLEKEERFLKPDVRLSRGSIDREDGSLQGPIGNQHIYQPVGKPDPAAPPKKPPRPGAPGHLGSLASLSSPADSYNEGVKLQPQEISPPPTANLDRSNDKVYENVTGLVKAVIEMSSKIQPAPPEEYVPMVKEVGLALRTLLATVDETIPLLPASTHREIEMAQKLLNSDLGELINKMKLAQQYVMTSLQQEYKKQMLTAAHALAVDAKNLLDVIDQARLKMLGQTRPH
In short: (§5)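 MCF7-VEGFR-3 and BT474 cells were treated for 24 h at 10 µM or 1 µM. FAK was immunoprecipitated and blotted with anti-phosphotyrosine antibody 4G10 to assess total FAK tyrosine phosphorylation.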

SAOS-2 = experiment: Cytotoxicity against human Saos2 cells after 72 hrs by MTS assay; format: functional, cell-based; details: SAOS-2, 72 h; in short: as §1
MCF7 [18] = experiment: Antiproliferative activity against human MCF7 cells expressing VEGFR3 after 48 hrs by BrdU incorporation assay; format: functional, cell-based; in short: as §2
[19] = target: Vascular endothelial growth factor receptor 3 (Homo sapiens) (UniProt P35916); experiment: Inhibition of VEGFR3 phosphorylation in human MCF7 cells expressing VEGFR3 assessed as partial dephosphorylation at Tyr1063/1068 activation loop at 1 to 10 uM by Western blotting; format: cell-based; details: TDE = time-dependent effect
MCF7 [20] = experiment: Cytotoxicity against human MCF7 cells assessed as cell viability at 1 uM after 48 hrs by MTS assay; format: functional, cell-based; in short: as §4
BT-474 [21] = experiment: Induction of apoptosis in human BT474 cells assessed as procaspase 8 activation after 48 hrs; format: functional, cell-based
[22] = target: Focal adhesion kinase 1 (Homo sapiens) (UniProt Q05397); experiment: Inhibition of FAK phosphorylation in human BT474 cells assessed as decrease in total phosphorylation at 10 uM after 24 hrs by immunoprecipitation technique; format: cell-based; details: BT-474; in short: as §5
[23] = target: Focal adhesion kinase 1/vascular endothelial growth factor receptor 3 (Homo sapiens) (UniProt P35916+Q05397); experiment: Disruption of FAK-VEGFR3 binding in human BT474 cells at 10 uM after 24 hrs by immunoprecipitation technique; format: cell-based; details: BT-474
Sequence of Focal adhesion kinase 1/vascular endothelial growth factor receptor 3 (Homo sapiens) (P35916 whole entry, looked up): as the sequence (P35916 whole entry) above
Sequence of Focal adhesion kinase 1/vascular endothelial growth factor receptor 3 (Homo sapiens) (Q05397 whole entry, looked up): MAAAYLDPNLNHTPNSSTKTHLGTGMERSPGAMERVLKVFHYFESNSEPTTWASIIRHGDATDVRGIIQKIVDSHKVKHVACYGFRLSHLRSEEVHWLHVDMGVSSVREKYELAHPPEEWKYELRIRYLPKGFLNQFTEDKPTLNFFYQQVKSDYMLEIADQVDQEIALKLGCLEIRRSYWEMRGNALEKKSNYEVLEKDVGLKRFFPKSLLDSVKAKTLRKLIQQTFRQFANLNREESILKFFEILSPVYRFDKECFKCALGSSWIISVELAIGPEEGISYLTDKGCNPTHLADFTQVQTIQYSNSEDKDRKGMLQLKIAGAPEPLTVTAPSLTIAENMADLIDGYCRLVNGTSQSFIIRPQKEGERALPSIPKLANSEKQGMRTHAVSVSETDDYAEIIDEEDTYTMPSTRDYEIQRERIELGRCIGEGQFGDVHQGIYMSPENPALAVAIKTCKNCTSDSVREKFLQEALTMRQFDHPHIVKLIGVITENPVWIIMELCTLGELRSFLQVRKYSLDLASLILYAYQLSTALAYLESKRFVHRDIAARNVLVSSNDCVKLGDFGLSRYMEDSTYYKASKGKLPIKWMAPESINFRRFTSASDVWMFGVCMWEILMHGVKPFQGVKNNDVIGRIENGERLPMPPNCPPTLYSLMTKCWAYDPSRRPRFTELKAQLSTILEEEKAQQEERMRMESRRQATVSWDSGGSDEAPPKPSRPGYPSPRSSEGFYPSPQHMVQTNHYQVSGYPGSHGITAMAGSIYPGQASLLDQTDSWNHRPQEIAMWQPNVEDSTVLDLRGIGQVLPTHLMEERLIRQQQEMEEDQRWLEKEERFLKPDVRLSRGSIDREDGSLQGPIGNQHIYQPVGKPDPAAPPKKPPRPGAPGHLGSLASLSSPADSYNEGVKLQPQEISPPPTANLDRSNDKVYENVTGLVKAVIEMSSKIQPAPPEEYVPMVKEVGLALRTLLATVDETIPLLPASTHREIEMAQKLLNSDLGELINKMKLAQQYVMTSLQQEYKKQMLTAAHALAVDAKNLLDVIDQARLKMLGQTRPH
In short: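 BT474 cells were treated for 24 h with increasing concentrations and then lysed. Lysates were immunoprecipitated with anti-VEGFR-3 antibody, and co-precipitated FAK was detected by western blot.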

BT-474 [24] = experiment: Induction of apoptosis in human BT474 cells assessed as PARP degradation after 48 hrs; format: functional, cell-based

In the case of `CN(C)CCN(Cc1ccc(Cl)cc1)c1ccccn1.Cl` [CHLORPYRAMIN HYDROCHLORIDE], the IC50 (HT-29) is reported as 1000 nM, the Activity (BT-474 [1]) is reported as “Dose-dependent effect” and the Activity (BT-474 [2]) is reported as “Active”. The Activity [3] was “tde”, the Activity (MCF7 [4]) was “inactive” and the Activity (MCF7 [5]) was “Dose-dependent effect”. For the same compound, the Activity (MCF7 [6]) was “Dose-dependent effect”, the Activity (MCF7 [7]) was 18% and the IC50 (A-375) was 1000 nM. The Activity (MCF7 [8]) was 20%, the Activity (MCF7 [9]) was “Dose-dependent effect” and the Activity [10] was “tde”. For the same compound, the “fold change (FC)” value (MCF7 [11]) was 2, the Activity (MCF7 [12]) was “Dose-dependent effect” and the Activity [13] was “Active”. For the same compound, the Activity [14] was “Active”, the Activity [15] was “Active” and the IC50 (PANC-1) was 1000 nM. The Activity (BT-474 [16]) was 20%, the IC50 (MDA-MB-231) was 1000 nM and the Activity [17] was “Active”. The IC50 (SAOS-2) was 1000 nM, the Activity (MCF7 [18]) was “Dose-dependent effect” and the Activity [19] was “tde”. The Activity (MCF7 [20]) was “Active”, the Activity (BT-474 [21]) was “Dose-dependent effect” and the Activity [22] was “Active”. For the same compound, the Activity [23] was “Active” and the Activity (BT-474 [24]) was “Dose-dependent effect”.

From ChEMBL document CHEMBL1158487, “Small molecule chloropyramine hydrochloride (C4) targets the binding site of focal adhesion kinase and vascular endothelial growth factor receptor 3 and suppresses breast cancer growth in vivo” (J Med Chem, 2009)
